# Tb MetRS inh: Trypanosoma brucei MetRS inhibition | AID 624268 | inhibition, % at 11.9 µM | 0.4% of 360,000 active | purified T. brucei MetRS, ATP depletion, Kinase-Glo luminescence;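 active = inhibition above a per-plate cutoff of the control wells' mean inhibition plus 3 SD, cut at about 5.5% in these data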;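 also: 0% = DMSO wells median and 100% = median of wells with control inhibitor compound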
#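 System: purified T. brucei MetRS enzyme / Detection: Kinase-Glo luciferase luminescence reporting remaining unconsumed ATP / Medium: HEPES buffer with MgCl2, KCl, DTT, spermine, BSA, pyrophosphatase / Replication: singlicate, one well per compound / Evaluation: percent inhibition relative to median high and low control wells / Schedule: 2 h aminoacylation at 25 °C after 15 min preincubation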
# TAG inh: inhibitors of triacylglycerol accumulation. 0.66% of 230,000 active. H9c2 cells, Nile Red lipid (TAG) fluorescence; cells loaded with 200 µM oleic acid. AID 651582. inhibition, % at 12.5 µM;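 active = pattern-corrected inhibition of lipid staining of at least 50% with the nuclear-stain viability signal not falling by more than 50%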;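 also: 0% = DMSO wells and 100% = triacsin C control wells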
# Efflux pump mplx: antifungal efflux pump inhibition, Nile Red retention | AID 485275 | S. cerevisiae Candida pump triplex | inhibition, % at 10 µM | 0.44% of 330,000 active;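 active = plate passing quality check with inhibition over a set limit, or well fluorescence over plate mean plus 4 SD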;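 also: Nile Red retained in pooled yeast measured as flow cytometry median fluorescence; 0% = buffer negative control and 100% = Enniatin B positive control; higher means more Nile Red kept so more efflux inhibition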
# SMARCA2 activ: activators of SMARCA2 function; MG213 cells, MMTV-luciferase reporter, dexamethasone, overnight; activation, % at 9.1 µM; 1% of 370,000 active; in the data active = activation above about 7.8%;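 also: 0% = vehicle wells and 100% = reference activator wells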
# AHR act: activators of human aryl hydrocarbon receptor; activation, % at 5 µM; AHR-responsive luciferase reporter cells, luminescence; 2.5% of 320,000 active; P35869; AID 2796; in the data active = activation above about 47%;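 also: 0% = vehicle wells and 100% = reference agonist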
# Target sequence (P35869 whole entry, looked up): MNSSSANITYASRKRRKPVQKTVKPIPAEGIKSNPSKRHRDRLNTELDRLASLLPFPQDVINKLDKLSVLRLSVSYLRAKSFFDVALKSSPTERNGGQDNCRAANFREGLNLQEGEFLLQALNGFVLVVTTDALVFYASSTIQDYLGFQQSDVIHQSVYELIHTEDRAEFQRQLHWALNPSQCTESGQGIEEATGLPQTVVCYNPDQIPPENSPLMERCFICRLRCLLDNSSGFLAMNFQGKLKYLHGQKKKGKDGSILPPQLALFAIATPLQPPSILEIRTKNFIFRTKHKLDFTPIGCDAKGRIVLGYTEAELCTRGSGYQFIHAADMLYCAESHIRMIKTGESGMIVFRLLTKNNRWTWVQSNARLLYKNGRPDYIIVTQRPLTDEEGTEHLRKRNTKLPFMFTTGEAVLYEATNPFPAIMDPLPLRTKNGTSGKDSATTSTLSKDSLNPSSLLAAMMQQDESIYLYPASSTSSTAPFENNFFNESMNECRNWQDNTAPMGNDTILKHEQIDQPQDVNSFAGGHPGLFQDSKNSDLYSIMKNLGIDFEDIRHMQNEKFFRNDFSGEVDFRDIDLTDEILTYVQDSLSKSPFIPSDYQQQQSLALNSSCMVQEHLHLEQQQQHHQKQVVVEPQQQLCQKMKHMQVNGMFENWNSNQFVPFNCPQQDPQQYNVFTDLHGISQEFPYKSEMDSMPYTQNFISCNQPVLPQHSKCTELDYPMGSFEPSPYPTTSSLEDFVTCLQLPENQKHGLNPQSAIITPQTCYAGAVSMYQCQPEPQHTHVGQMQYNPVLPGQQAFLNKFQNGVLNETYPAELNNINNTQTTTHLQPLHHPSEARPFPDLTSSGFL
# Cmpd fluor yeast: counter-screen for efflux pump inhibitors: compound fluorescence. shares compounds with Efflux pump mplx. S. cerevisiae AD/pABC3, flow cytometry. fluorescence ratio to DMSO, % at 10 µM. 4% of 1,700 active. AID 588517;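 active = fluorescence ratio to DMSO above its plate's cutoff, the plate mean ratio plus 5 SD, cut at about 210% in these data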;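 also: unstained yeast with no Nile Red so the signal is compound autofluorescence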
# Mdr1 pump inh: blocks the Candida albicans Mdr1 efflux pump in yeast; shares compounds with Efflux pump mplx; S. cerevisiae AD/CaMDR1, Nile Red efflux, flow cytometry; inhibition, % at 10 µM; 1% of 1,700 active; AID 588518; in the data active = inhibition above about 26%;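 also: 0% = DMSO vehicle and 100% = reference inhibitor; higher means more Nile Red retained so more efflux inhibition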
# Cdr2 pump inh: Candida Cdr2 efflux pump inhibition; 4% of 1,700 active; Nile Red retention ratio vs DMSO, % at 10 µM; shares compounds with Efflux pump mplx; S. cerevisiae AD/CaCDR2, Nile Red retention, flow cytometry; in the data active = Nile Red retention ratio vs DMSO above about 190%;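 also: higher ratio means more blocking of Cdr2 efflux of the dye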
# CaCdr1 efflux inh: Candida Cdr1 efflux pump inhibition. shares compounds with Efflux pump mplx. S. cerevisiae AD/CaCDR1, Nile Red efflux, flow cytometry. inhibition, % at 10 µM. 1% of 1,700 active;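 active = inhibition above the screen-wide mean plus twice its standard deviation, cut at about 32% in these data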
# Starred values were filed as active, the others as inactive; / = no result given. Hits are enriched below; roughly 4.1% of the tested compounds scored in any of these assays.
SMILES,Tb MetRS inh,TAG inh,Efflux pump mplx,SMARCA2 activ,AHR act,Cmpd fluor yeast,Mdr1 pump inh,Cdr2 pump inh,CaCdr1 efflux inh
CCc1nnc2n1N=C(c1ccc(OC)cc1)CS2,-1,/,0.8*,-1,8,91,-1,87,0
OC(COCc1ccc(Cl)cc1)CN1CCCCC1 (stereo unspecified),-1,/,1.1*,-1,-1,79,0,87,0
COc1ccc(NC(=O)CC2C(=O)N(C)C(=S)N2Cc2ccco2)cc1 (stereo unspecified),0,/,0,1,1,/,/,/,/
N#CC(C#N)=C1C=C2C=C(N3CCCCC3)CCC2CC1 (stereo unspecified),/,/,9.3*,/,-2,179,1,232*,1
O=C(NCC1CCCO1)C1CCCN(S(=O)(=O)c2cccc(C(F)(F)F)c2)C1 (stereo unspecified),-1,/,1.3*,-5,0,96,0,102,0
Cc1ccc(S(=O)(=O)N(C)C[C@H]2Oc3c(NC(=O)Nc4cccc5ccccc45)cccc3C(=O)N([C@@H](C)CO)C[C@@H]2C)cc1,-1,-10,1,-6,3,109,1,110,2
CC(C)c1ccc(/C=c2\sc3nc(-c4ccncc4)nn3c2=O)cc1,0,/,0,-1,0,105,0,108,0
Cc1cccc(S(=O)(=O)Nc2nc3ccccc3nc2Nc2ccc3c(c2)OCO3)c1,-1,/,10.0*,-4,20,106,0,118,0
NC(=O)CCCSc1nc2ccccc2[nH]1,0,5,0,2,0,/,/,/,/
C=CCN1C[C@H](COC(=O)CSc2ccccc2)Oc2cccc(F)c2S1(=O)=O,/,/,/,-2,/,/,/,/,/
COc1ccc(NC(=O)Nc2cccc3c2O[C@H](CN(C)S(=O)(=O)c2ccc(OC)cc2)[C@@H](C)CN([C@H](C)CO)C3=O)cc1,-1,-14,0,-4,-1,/,/,/,/
CCN(CC)C1=CC2=CC(=C(C#N)C#N)CCC2CC1 (stereo unspecified),3,-130,3.4*,0,3,155,1,225*,1
CC(=O)c1c(N2CCN(Cc3ccccc3)CC2)nc(=S)n(Cc2ccccc2)c1C,-1,/,0,-3,1,/,/,/,/
Cc1c(NS(=O)(=O)c2cccc(C(=O)NCc3ccccc3)c2)c(=O)n(-c2ccccc2)n1C,0,18,0,-3,3,/,/,/,/
CCCCN(C)C1=CC2=CC(=C(C#N)C#N)CCC2CC1 (stereo unspecified),2,-233,5.5*,0,2,231,1,282*,1
CC(C)NC(=O)N(C)C[C@H]1Oc2c(NC(=O)Nc3ccc4c(c3)OCO4)cccc2C(=O)N([C@H](C)CO)C[C@@H]1C,-2,14,0,-3,2,99,0,101,0
COc1ccc(NC(=O)O/N=C/c2ccccc2)cc1,0,2,0,4,1,/,/,/,/
COc1ccc(N2Cc3ccccc3C2=O)cc1,-4,-19,0,2,2,/,/,/,/
O=C(N/N=C1\CCCc2ccccc21)c1ccccc1Cl,-1,6,0,1,4,/,/,/,/
Cc1cc(Cl)ccc1Oc1ncc(CN2CCN(c3ccccc3)CC2)s1,0,-22,0.5*,-1,2,92,0,92,0
CC(C)(C)c1ccc(C(=O)Nc2ccc(C=C(C#N)C#N)cc2)cc1,1,/,0,0,-6,/,/,/,/
CC(=O)c1c(N2CCN(Cc3ccccc3)CC2)[nH]c(-c2ccccc2)nc1=S,0,/,0.5*,0,4,134,1,104,1
O=S(=O)(CS(=O)(=O)c1ccccc1Br)c1ccccc1Br,/,/,/,0,/,/,/,/,/
COC(=O)C1=C(C)N(Cc2ccccc2C(F)(F)F)C(=NCc2ccc(C(F)(F)F)cc2)NC1c1cccc(Cl)c1 (stereo unspecified),/,/,/,-4,/,/,/,/,/
COc1ccc(/C(C#N)=C/c2ccccn2)cc1,-1,/,1.4*,5,-4,105,0,112,0
SMILES,Tb MetRS inh,TAG inh,Efflux pump mplx,SMARCA2 activ,AHR act,Cmpd fluor yeast,Mdr1 pump inh,Cdr2 pump inh,CaCdr1 efflux inh
C[C@H]1CN([C@@H](C)CO)C(=O)c2cccc(NC(=O)Nc3ccc(C(F)(F)F)cc3)c2O[C@@H]1CN(C)C(=O)Nc1ccc(F)cc1,0,37,0,0,0,110,0,97,0
Cc1ccc(-c2c[n+](CC(=O)Nc3ccccc3C)c3n2CCC3)cc1,3,8,0,-3,0,103,0,92,0
O=C1/C(=C/c2ccco2)Oc2c1ccc(O)c2CN1CCCCC1,0,/,3.1*,1,2,105,0,101,0
C=C[C@](C)(CC[C@@]1(C)C(C)CC(OC2OC(C)C(OC3OC(COC(C)=O)C(O)C(O)C3O)C(O)C2O)[C@@]2(C)C(C)=CCCC12)OC1OC(C)C(O[C@@H]2O[C@@H](C)C(O)C(O)[C@H]2O)C(O)C1O (stereo partly specified),-3,5,1.4*,/,1,113,0,129,0
COCCNC(=S)Nc1ccc(Cl)c(Cl)c1,0,/,0,0,14,/,/,/,/
CC[C@H](CCCc1ccc(F)cc1)CN(Cc1ccc(OC)cc1)S(=O)(=O)c1ccc(C)cc1,/,/,/,-3,/,/,/,/,/
CC1CCN(Cc2c(O)ccc3c2O/C(=C\c2ccco2)C3=O)CC1,1,/,0,/,0,/,/,/,/
O=C(Cc1ccccc1)NN1C(=O)/C(=C/c2ccc(C(=O)O)cc2)SC1=S,1,27,0,-3,-4,98,0,92,0
CCN1CCN(Cc2c(O)ccc3c2O/C(=C\C=C\c2ccccc2OC)C3=O)CC1,0,/,24*,-2,5,108,0,94,0
O=C(NCCc1c[nH]c2ccccc12)OCc1cn(-c2ccccc2Cl)nn1,/,/,/,-2,/,/,/,/,/
Nc1nnc(SCC(=O)c2ccco2)s1,0,7,0,-3,4,/,/,/,/
Cc1ccc(S(=O)(=O)NCCCc2ccc3c(c2)[C@]2(CCC[C@@H](OCc4ccccc4)[C@@H]2NC(=O)CCc2ccccc2)C(=O)N3Cc2ccccc2)cc1,/,/,/,-1,/,/,/,/,/
CCCN(CC1CC1)C(=O)CNc1nnnn1-c1ccccc1,/,/,/,-6,/,/,/,/,/
CCc1ccc(CCNC(=O)OCCCN2CCC3(CCC(c4ccccc4)CC3)C2=O)cc1 (stereo unspecified),/,/,/,-7,/,/,/,/,/

# Bioassay records: PubChem, several laboratories
